Assay results from different studies.
Compare with care: the assays were run in different laboratories.
Target: Tyrosine-protein kinase ITK/TSK (ITK, Homo sapiens, UniProt Q08881)
Sequence (Q08881 1-620, as in one of the studies): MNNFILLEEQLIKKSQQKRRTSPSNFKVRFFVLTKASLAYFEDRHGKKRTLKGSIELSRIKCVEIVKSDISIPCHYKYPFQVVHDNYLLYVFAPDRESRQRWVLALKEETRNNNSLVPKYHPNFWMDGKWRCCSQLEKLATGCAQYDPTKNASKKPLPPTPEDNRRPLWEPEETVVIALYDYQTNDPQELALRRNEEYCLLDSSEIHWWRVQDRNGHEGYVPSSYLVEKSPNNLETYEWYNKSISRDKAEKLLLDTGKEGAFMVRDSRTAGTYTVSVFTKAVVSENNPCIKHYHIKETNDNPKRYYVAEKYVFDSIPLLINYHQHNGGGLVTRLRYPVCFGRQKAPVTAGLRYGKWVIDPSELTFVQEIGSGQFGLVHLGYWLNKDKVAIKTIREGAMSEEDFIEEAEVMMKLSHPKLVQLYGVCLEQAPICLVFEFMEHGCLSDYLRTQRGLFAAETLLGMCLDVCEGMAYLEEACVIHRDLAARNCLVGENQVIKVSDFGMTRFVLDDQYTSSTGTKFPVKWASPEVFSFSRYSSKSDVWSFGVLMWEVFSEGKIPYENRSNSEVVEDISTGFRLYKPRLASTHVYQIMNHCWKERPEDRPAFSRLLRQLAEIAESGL

SMILES | observed | mode | technique | tested at | endpoint | value
N#CC1(c2ccccn2)CCN(Cc2cc(C(=O)O)c(=O)n3ccccc23)CC1 | cell-free assay |  | competition with immobilised ligand | 1 µM | remaining binding | 100%
O=c1[nH]c2ccccc2n1C1CCN(Cc2ccc(-c3[nH]c4cc5ncnc5cc4nc3-c3ccccc3)cc2)CC1 | cell-free assay |  |  | 0.5 µM | remaining signal | 99.8%
Cn1cncc1[C@@](O)(COc1ccc(C#N)cc1-c1ccc(OC(F)(F)F)cc1)c1ccc(C#N)cc1 | cell-free assay |  | competition with immobilised ligand | 1 µM | remaining binding | 100%
Cn1cc(-c2cc(F)cc(N3CCn4c(cc5c4CCCC5)C3=O)c2CO)cc(Nc2ccc(N3CCN(C4COC4)CC3)cn2)c1=O | enzyme activity | inhibitor |  | 0.1 µM | inhibition | 4%
CC(C)(C)c1cc(C=C(C#N)C#N)cc(Br)c1O | enzyme activity | inhibitor |  | 0.5 µM | remaining activity | 98.4%
Cn1cc(-c2cccc(N3CCc4c(sc5c4CC(C)(C)C5)C3=O)c2CO)cc(Nc2ccncn2)c1=O | enzyme activity | inhibitor |  | 1 µM | inhibition | 6%
Nc1ncc(-c2nc(N3CCOCC3)nc(N3CCOCC3)n2)c(C(F)F)n1 | binding |  | competition with immobilised ligand | 10 µM | remaining binding | 44%
COc1ncccc1-c1cnn2ccc(N3CCN(C(=O)OC(C)C)CC3)nc12 | binding |  | competition with immobilised ligand | 1 µM | remaining binding | 100%
Cc1nn(C)cc1-c1nc2c(N3CCN(Cc4ccc(Cl)cc4)CC3)c(Cl)cnc2[nH]1 | binding |  | competition with immobilised ligand | 1 µM | remaining binding | 100%
